Experiments:
Type in all cases: functional
HCT-116 = assay: Growth inhibition of human HCT116 cells at 10 uM relative to control; conditions: values are per cent of control
How it was run: (§1)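 Single-dose preliminary screen in the NCI human cancer cell line panel, run by the NIH. Percent inhibition of cell line growth was calculated by comparison with untreated samples.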

HCT-15 = assay: Growth inhibition of human HCT15 cells at 10 uM relative to control; conditions: values are per cent of control; how it was run: as §1
HT-29 = assay: Growth inhibition of human HT-29 cells at 10 uM relative to control; conditions: values are per cent of control; how it was run: as §1
KM12 = assay: Growth inhibition of human KM12 cells at 10 uM relative to control; conditions: values are per cent of control; how it was run: as §1
SW-620 = assay: Growth inhibition of human SW620 cells at 10 uM relative to control; conditions: values are per cent of control
How it was run: (§2)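 Single-dose NCI human tumour cell line screen, run by the NIH. Percent inhibition of cell line growth was calculated by comparison with untreated samples.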

BT-549 = assay: Growth inhibition of human BT549 cells at 10 uM relative to control; conditions: values are per cent of control; how it was run: as §1
[1] = Growth inhibition of human Hs 578T cells at 10 uM relative to control; conditions: values are per cent of control; how it was run: as §1
MCF7 = assay: Growth inhibition of human MCF7 cells at 10 uM relative to control; conditions: values are per cent of control; how it was run: as §1
MDA-MB-231 = assay: Growth inhibition of human MDA-MB-231 cells at 10 uM relative to control; conditions: values are per cent of control; how it was run: as §1
MDA-MB-435 = assay: Growth inhibition of human MDA-MB-435 cells at 10 uM relative to control; conditions: values are per cent of control; how it was run: as §1
MDA-MB-468 = assay: Growth inhibition of human MDA-MB-468 cells at 10 uM relative to control; conditions: values are per cent of control; how it was run: as §1
NCI/ADR-RES = assay: Growth inhibition of human NCI/ADR-RES cells at 10 uM relative to control; conditions: values are per cent of control; how it was run: as §1
T47D = assay: Growth inhibition of human T47D cells at 10 uM relative to control; conditions: values are per cent of control; how it was run: as §2
IGROV-1 = assay: Growth inhibition of human IGROV1 cells at 10 uM relative to control; conditions: values are per cent of control; how it was run: as §1
OVCAR-4 = assay: Growth inhibition of human OVCAR4 cells at 10 uM relative to control; conditions: values are per cent of control; how it was run: as §1
OVCAR-5 = assay: Growth inhibition of human OVCAR5 cells at 10 uM relative to control; conditions: values are per cent of control; how it was run: as §1
OVCAR-8 = assay: Growth inhibition of human OVCAR8 cells at 10 uM relative to control; conditions: values are per cent of control; how it was run: as §1
SK-OV-3 = assay: Growth inhibition of human SKOV3 cells at 10 uM relative to control; conditions: values are per cent of control; how it was run: as §1
CCRF-CEM = assay: Growth inhibition of human CCRF-CEM cells at 10 uM relative to control; conditions: values are per cent of control; how it was run: as §1
HL-60(TB) = assay: Growth inhibition of human HL-60(TB) cells at 10 uM relative to control; conditions: read-out: INH
How it was run: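 Single-dose cell line screen run by the NCI (NIH) in its human cancer cell line panel, which includes the leukemia line HL-60(TB). Percent growth inhibition was calculated by comparison with untreated samples.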

K562 = assay: Growth inhibition of human K562 cells at 10 uM relative to control; conditions: values are per cent of control; how it was run: as §1
MOLT-4 = assay: Growth inhibition of human MOLT4 cells at 10 uM relative to control; conditions: values are per cent of control; how it was run: as §1
[2] = Growth inhibition of human RPMI8266 cells at 10 uM relative to control; conditions: values are per cent of control; how it was run: as §1
786-0 = assay: Growth inhibition of human 786-0 cells at 10 uM relative to control; conditions: values are per cent of control; how it was run: as §1
A498 = assay: Growth inhibition of human A498 cells at 10 uM relative to control; conditions: values are per cent of control; how it was run: as §1
ACHN = assay: Growth inhibition of human ACHN cells at 10 uM relative to control; conditions: values are per cent of control; how it was run: as §1
CAKI-1 = assay: Growth inhibition of human Caki1 cells at 10 uM relative to control; conditions: values are per cent of control; how it was run: as §1
SN12C = assay: Growth inhibition of human SN12C cells at 10 uM relative to control; conditions: values are per cent of control; how it was run: as §1
TK-10 = assay: Growth inhibition of human TK10 cells at 10 uM relative to control; conditions: values are per cent of control; how it was run: as §2
UO-31 = assay: Growth inhibition of human UO31 cells at 10 uM relative to control; conditions: values are per cent of control; how it was run: as §2
LOX IMVI = assay: Growth inhibition of human LOXIMVI cells at 10 uM relative to control; conditions: values are per cent of control; how it was run: as §1

## O=C(/C=C/c1cn(CC(=O)Nc2ccccc2)nn1)NO
HCT-116
  growth, % of control at 10 µM: 55.3%
HCT-15
  growth, % of control at 10 µM: 105%
HT-29
  growth, % of control at 10 µM: 51.9%
KM12
  growth, % of control at 10 µM: 76%
SW-620
  growth, % of control at 10 µM: 91.5%
BT-549
  growth, % of control at 10 µM: 83.6%
[1]
  growth, % of control at 10 µM: 84.2%
MCF7
  growth, % of control at 10 µM: 95.8%
MDA-MB-231
  growth, % of control at 10 µM: 104%
MDA-MB-435
  growth, % of control at 10 µM: 63.4%
MDA-MB-468
  growth, % of control at 10 µM: 64.2%
NCI/ADR-RES
  growth, % of control at 10 µM: 13.4%
T47D
  growth, % of control at 10 µM: 56.6%
IGROV-1
  growth, % of control at 10 µM: 86.4%
OVCAR-4
  growth, % of control at 10 µM: 83.7%
OVCAR-5
  growth, % of control at 10 µM: 79%
OVCAR-8
  growth, % of control at 10 µM: 51.9%
SK-OV-3
  growth, % of control at 10 µM: 79.5%
CCRF-CEM
  growth, % of control at 10 µM: 57.1%
HL-60(TB)
  growth, % of control at 10 µM: 153%
K562
  growth, % of control at 10 µM: 86%
MOLT-4
  growth, % of control at 10 µM: 62.2%
[2]
  growth, % of control at 10 µM: 64.2%
786-0
  growth, % of control at 10 µM: 69.5%
A498
  growth, % of control at 10 µM: 105%
ACHN
  growth, % of control at 10 µM: 113%
CAKI-1
  growth, % of control at 10 µM: 81.7%
SN12C
  growth, % of control at 10 µM: 89%
TK-10
  growth, % of control at 10 µM: 101%
UO-31
  growth, % of control at 10 µM: 74%
LOX IMVI
  growth, % of control at 10 µM: 95.4%
